Laboratory results from ChEMBL document CHEMBL1139490, “Design, synthesis, and biological evaluation of prazosin-related derivatives as multipotent compounds” (J Med Chem, 2005).

Columns and labels:
[1] = system: LNCaP; experiment: Antioxidant activity against t-BuOOH induced ROS formation in LNCaP cells after 24 hr at 1-100 uM; Inactive at 100 uM; assay type: functional, cell-based, Homo sapiens
[2] = system: LNCaP; experiment: Antiproliferative activity in MTS assay in LNCaP cells after 72 hr at 1-100 uM; Inactive at 100 uM; assay type: functional, cell-based, Homo sapiens
In short: (§1)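 LNCaP cells exposed 72 h to compounds (1–100 μM). Proliferation read by colorimetric MTS assay. IC50 is the concentration giving 50% inhibition of cell proliferation. Mean ± SD of three independent experiments.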

[3] = molecular target: T1, Alpha-1A adrenergic receptor (Rattus norvegicus, UniProt P43140); experiment: Blocking activity was assessed by antagonism of (-)-noradrenaline induced contraction of rat prostatic vas deferens (alpha1A adrenoceptor); assay type: functional, tissue-based; details: read-out: pA2 (converted)
T1 sequence (P43140 whole entry): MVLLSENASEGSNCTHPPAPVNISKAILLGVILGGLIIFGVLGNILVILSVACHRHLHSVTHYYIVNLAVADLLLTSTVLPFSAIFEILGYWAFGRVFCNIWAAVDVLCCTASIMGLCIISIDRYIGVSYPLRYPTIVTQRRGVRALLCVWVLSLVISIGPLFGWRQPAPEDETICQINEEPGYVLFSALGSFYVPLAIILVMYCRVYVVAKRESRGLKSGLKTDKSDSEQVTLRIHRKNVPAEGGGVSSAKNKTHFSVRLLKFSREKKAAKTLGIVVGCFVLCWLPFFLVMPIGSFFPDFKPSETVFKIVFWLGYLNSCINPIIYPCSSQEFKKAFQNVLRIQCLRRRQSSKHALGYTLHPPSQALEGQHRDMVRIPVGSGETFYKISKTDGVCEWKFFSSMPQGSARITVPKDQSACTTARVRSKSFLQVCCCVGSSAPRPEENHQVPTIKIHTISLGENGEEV

[4] = system: LNCaP; experiment: Antiproliferative activity was determined by colorimetric MTS assay in LNCaP cells after 72 hr of incubation with compounds (1-100 uM); Not active at 100 uM; assay type: functional, cell-based, Homo sapiens; in short: as §1
[5] = system: LNCaP; experiment: Antioxidant activity against formation of ROS was determined in t-BuOOH treated LNCaP cells after 24 hr of incubation with compounds (1-100 uM); assay type: functional, cell-based; details: Homo sapiens
[6] = molecular target: T2, Alpha-1D adrenergic receptor (Rattus norvegicus, UniProt P23944); experiment: Blocking activity was assessed by antagonism of (-)-noradrenaline induced contraction of rat thoracic aorta (Alpha-1D adrenoceptor); assay type: functional, tissue-based; details: read-out: pA2 (converted)
T2 sequence (P23944 whole entry): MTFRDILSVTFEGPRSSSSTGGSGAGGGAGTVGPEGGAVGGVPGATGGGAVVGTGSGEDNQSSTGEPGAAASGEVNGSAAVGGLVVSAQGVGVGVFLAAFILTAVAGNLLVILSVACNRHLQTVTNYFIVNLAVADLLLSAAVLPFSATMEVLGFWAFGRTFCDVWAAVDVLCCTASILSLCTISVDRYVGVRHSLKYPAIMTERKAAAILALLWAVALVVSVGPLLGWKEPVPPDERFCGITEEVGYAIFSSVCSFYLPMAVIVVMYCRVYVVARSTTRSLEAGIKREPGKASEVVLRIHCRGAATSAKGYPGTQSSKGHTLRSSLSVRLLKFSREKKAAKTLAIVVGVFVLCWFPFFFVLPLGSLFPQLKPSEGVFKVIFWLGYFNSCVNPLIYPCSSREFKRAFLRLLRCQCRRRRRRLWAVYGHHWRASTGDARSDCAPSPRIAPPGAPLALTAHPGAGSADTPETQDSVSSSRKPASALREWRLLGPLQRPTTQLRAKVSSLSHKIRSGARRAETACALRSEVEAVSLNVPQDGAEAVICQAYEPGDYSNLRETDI

[7] = molecular target: T3, Alpha-1B adrenergic receptor (Rattus norvegicus, UniProt P15823); experiment: Blocking activity was assessed by antagonism of (-)-phenylephrine induced contraction of rat spleen (alpha1B adrenoceptor); assay type: functional, tissue-based; details: read-out: pA2 (converted)
T3 sequence (P15823 whole entry): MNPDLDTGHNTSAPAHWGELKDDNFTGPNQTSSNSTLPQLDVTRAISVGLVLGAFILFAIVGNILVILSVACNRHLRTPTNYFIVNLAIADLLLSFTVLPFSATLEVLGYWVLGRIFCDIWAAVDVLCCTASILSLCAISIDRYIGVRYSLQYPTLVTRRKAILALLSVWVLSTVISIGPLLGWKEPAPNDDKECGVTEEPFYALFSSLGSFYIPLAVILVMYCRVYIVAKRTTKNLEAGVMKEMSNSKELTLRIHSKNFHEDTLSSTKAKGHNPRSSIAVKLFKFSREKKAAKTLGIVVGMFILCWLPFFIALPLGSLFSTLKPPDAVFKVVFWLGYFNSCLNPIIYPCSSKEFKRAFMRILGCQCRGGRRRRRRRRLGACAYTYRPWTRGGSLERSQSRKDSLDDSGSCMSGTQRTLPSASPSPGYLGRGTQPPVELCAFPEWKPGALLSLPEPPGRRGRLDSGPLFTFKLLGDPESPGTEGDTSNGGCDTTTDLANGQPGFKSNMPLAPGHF

[8] = molecular target: T4, Alpha-1B adrenergic receptor (Homo sapiens, UniProt P35368); experiment: Equilibrium dissociation constant was evaluated by radio-receptor binding assays using [3H]prazosin to label cloned human alpha 1b expressed in CHO cells; assay type: cell-based
T4 sequence (P35368 whole entry): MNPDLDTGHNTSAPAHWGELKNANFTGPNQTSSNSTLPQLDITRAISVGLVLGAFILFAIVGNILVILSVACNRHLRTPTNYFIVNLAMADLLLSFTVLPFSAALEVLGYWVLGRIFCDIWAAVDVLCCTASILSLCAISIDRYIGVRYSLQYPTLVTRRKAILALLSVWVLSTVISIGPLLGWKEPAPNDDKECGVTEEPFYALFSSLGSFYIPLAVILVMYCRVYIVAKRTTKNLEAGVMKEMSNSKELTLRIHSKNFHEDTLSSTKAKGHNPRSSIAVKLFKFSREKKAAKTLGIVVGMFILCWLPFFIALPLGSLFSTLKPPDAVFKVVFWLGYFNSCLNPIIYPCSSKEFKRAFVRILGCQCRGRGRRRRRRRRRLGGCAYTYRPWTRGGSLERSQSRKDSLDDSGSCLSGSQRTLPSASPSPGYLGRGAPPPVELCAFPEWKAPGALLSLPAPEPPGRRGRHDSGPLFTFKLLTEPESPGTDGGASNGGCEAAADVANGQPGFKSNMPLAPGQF

[9] = system: LNCaP; experiment: Antioxidant activity against formation of ROS was determined in t-BuOOH treated LNCaP cells after 24 hr of incubation with compounds (1-100 uM); Not active at 100 uM; assay type: functional, cell-based, Homo sapiens
[10] = molecular target: T5, Alpha-1D adrenergic receptor (Homo sapiens, UniProt P25100); experiment: Equilibrium dissociation constant was evaluated by radio-receptor binding assays using [3H]prazosin to label cloned human alpha 1d expressed in CHO cells; assay type: cell-based
T5 sequence (P25100 whole entry): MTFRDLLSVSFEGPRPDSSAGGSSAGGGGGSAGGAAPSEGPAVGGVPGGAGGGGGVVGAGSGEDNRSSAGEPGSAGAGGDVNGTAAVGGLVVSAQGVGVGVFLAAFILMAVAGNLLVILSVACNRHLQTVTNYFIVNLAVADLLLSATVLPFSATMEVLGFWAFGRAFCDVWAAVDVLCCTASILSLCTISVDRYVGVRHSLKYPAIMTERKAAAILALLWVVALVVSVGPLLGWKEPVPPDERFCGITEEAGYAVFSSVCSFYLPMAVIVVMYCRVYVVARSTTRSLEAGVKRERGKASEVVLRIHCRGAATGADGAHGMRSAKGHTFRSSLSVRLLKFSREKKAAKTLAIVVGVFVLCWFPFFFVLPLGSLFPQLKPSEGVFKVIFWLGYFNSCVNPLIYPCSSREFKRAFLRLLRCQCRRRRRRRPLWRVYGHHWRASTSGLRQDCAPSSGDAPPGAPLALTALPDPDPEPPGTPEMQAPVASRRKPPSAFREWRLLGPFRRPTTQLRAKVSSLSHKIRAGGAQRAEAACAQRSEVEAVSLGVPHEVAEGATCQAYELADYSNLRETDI

[11] = molecular target: T6, Alpha-1A adrenergic receptor (Homo sapiens, UniProt P35348); experiment: Equilibrium dissociation constant was evaluated by radio-receptor binding assays using [3H]prazosin to label cloned human alpha 1a expressed in CHO cells; assay type: cell-based
T6 sequence (P35348 whole entry): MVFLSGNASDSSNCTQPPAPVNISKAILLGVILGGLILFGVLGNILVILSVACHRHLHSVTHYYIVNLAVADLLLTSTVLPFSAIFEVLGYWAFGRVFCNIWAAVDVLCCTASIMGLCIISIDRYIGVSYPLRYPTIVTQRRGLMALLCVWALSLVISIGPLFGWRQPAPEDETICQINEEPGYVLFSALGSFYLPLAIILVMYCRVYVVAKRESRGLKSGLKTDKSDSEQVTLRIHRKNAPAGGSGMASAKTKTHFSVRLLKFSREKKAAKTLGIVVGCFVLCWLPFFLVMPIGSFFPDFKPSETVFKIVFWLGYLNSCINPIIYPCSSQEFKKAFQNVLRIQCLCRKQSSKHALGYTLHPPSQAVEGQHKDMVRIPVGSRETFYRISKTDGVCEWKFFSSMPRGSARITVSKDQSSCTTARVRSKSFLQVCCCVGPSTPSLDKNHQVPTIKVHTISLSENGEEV

[12] = system: LNCaP; experiment: Antiproliferative activity was determined by colorimetric MTS assay in LNCaP cells after 72 hr of incubation with compounds (1-100 uM); assay type: functional, cell-based; details: Homo sapiens; in short: as §1

SMILES	IC50 [1]	IC50 [2]	Kb [3] [nM]	IC50 [4]	IC50 [5] [nM]	Kb [6] [nM]	Kb [7] [nM]	Ki [8] [nM]	IC50 [9]	Ki [10] [nM]	Ki [11] [nM]	IC50 [12] [nM]
COC1=CC(=O)c2ccccc2C1=O [2-Methoxy-1,4-naphthoquinone]	Not Active	Not Active										
O=C(O)CCCCC1CCSS1 (stereo not drawn) [LIPOIC ACID, ALPHA]			> 10000	Not Active	54900	> 10000	> 10000					
COc1cc2nc(N3CCN(C(=O)CC4CCSS4)CC3)nc(N)c2cc1OC (stereo not drawn)			1			0.912	1.02	0.309	Not Active	0.389	0.288	52600
COc1cc2nc(N3CCN(C4=CC(=O)c5ccccc5C4=O)CC3)nc(N)c2cc1OC			22.9		2630	0.891	3.09	0.676		0.933	1.26	8820
COc1cc2nc(N3CCN(C(=O)C4CCSS4)CC3)nc(N)c2cc1OC (stereo not drawn)			18.6			0.871	1.74	0.537	Not Active	0.49	0.813	49600
COc1cc2nc(N3CCNCC3)nc(N)c2cc1OC [AMINODIMETHOXYQUINAZOLINYLPIPERAZINE]				Not Active					Not Active			
COc1cc2nc(N3CCN(C(=O)CCCCC4CCSS4)CC3)nc(N)c2cc1OC (stereo not drawn)			64.6	Not Active	83500	12	40.7	1.26		0.891	1.41	
COc1cc2nc(N3CCN(C(=O)c4ccco4)CC3)nc(N)c2cc1OC [PRAZOSIN]									Not Active			67500
